Compound activity as filed in PubChem BioAssay.
Most compounds without a hit are left out; they make up all but 1.8% or so of the library.
CHRM5 agonist: human M5 muscarinic receptor agonists, primary screen, CHO-K1 cells, Fluo-8 calcium fluorescence; 360,000 compounds, 0.19% hits; Muscarinic acetylcholine receptor M5 (Homo sapiens), P08912; activation, % at 3 µM; CHO-K1 hM5 cells; 0% DMSO wells, 100% maximal acetylcholine response;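 active = activation above the run's mean over test compounds plus 3 SD, cut at about 23% in these data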;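 note: signal is peak over basal fluorescence ratio across the kinetic read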
Target sequence (P08912 whole entry, looked up): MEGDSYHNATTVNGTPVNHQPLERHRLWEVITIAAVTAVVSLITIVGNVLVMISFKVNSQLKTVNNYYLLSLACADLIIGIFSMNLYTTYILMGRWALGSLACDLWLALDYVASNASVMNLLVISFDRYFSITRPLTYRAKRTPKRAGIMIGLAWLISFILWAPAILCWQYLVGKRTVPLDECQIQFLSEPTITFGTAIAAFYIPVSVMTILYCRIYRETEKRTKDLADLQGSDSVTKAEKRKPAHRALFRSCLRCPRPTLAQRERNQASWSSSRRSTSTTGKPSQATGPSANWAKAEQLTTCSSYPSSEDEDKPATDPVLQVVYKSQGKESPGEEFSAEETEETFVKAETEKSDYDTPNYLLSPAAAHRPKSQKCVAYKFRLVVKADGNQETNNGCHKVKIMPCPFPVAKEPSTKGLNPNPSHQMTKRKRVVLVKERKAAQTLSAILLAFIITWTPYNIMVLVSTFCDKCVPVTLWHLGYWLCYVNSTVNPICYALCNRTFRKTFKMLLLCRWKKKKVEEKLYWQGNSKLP
CHRM5 PAM: human M5 muscarinic receptor positive allosteric modulators, primary screen, CHO-K1 cells, Fluo-8 calcium fluorescence. Muscarinic acetylcholine receptor M5 (Homo sapiens), P08912. CHO-K1 hM5, ACh EC20 PAM; 0% = ACh EC20, 100% = ACh EC100. activation, % at 3 µM. 360,000 compounds, 0.3% hits;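 active = activation above the run cutoff, the mean activation of all test compounds plus 3 SD, cut at about 18% in these data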
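System: CHO-K1 hM5 cells. Reagent: acetylcholine, EC20 level. Compound dosing: single dose, 3 µM nominal final test concentration. Timing: Post-acetylcholine fluorescence recording 140 s. Detection: Fluo-8 calcium fluorescence. Read-out: % activation, ACh-normalized. Benchmarks: ACh EC20 and EC100 wells. Repeats: singlicate, one well per test compound.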
M4 PAM: human M4 muscarinic receptor positive allosteric modulators, primary screen, CHO-K1 cells, Fluo-8 calcium fluorescence; 360,000 compounds, 0.4% hits; CHO-K1 hM4/Gqi5, ACh EC20; 0% = ACh EC20, 100% = maximal ACh; AID 624126, 2012; activation, % at 3 µM;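 active = activation above its plate's cutoff, the mean activation of sample wells plus 3 SD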
CHRM5 antagonist: human M5 muscarinic receptor antagonists, primary screen, CHO cells, Fluo-8 calcium fluorescence | Muscarinic acetylcholine receptor M5 (Homo sapiens), P08912 | CHO-hM5 cells, ACh EC80 | inhibition, % at 3 µM | 360,000 compounds, 0.59% hits;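 active = inhibition above a per-plate cutoff, the mean of that plate's test compounds plus 3 SD, cut at about 27% in these data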;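 note: 0% = acetylcholine EC80 with DMSO and 100% = DMSO without agonist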
CHRM4 agonist: human M4 muscarinic receptor agonists, primary screen, CHO-K1 cells, Fluo-8 calcium fluorescence; Muscarinic acetylcholine receptor M4 (Homo sapiens), P08173; activation, % at 3 µM; 360,000 compounds, 0.14% hits; CHO-K1 hM4/Gqi5; vehicle 0%, full acetylcholine response 100%;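 active = activation above the run mean over all test wells plus 3 SD, cut at about 32% in these data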;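 note: peak over basal fluorescence ratio per well then scaled between controls; 0% = DMSO wells and 100% = acetylcholine at EC100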
M4 antag: human M4 muscarinic receptor antagonists, primary screen, CHO cells, Fluo-8 calcium fluorescence. Muscarinic acetylcholine receptor M4 (Homo sapiens), P08173. CHO-hM4 cells, ACh EC80. inhibition, % at 3 µM. 360,000 compounds, 0.73% hits;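 active = inhibition above its plate's cutoff, the mean inhibition of sample wells plus 3 SD, cut at about 27% in these data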;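 note: 0% = acetylcholine EC80 with DMSO and 100% = DMSO without agonist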
Active calls of the source: *.

`O=C(c1noc2c1CCCC2)N1CCN(c2ccc(F)cc2)CC1` gave CHRM5 agonist 2, CHRM5 PAM 3, M4 PAM 3, CHRM5 antagonist -1, CHRM4 agonist 3 and M4 antag 29*.
For COc1ccc(CC(=O)Nc2cc(S(=O)(=O)Nc3ccc(OC)cc3)ccc2OC)cc1 the results were CHRM5 agonist 6, CHRM5 PAM -5, M4 PAM 4, CHRM5 antagonist 8, CHRM4 agonist 10 and M4 antag 3.
Screening CC1(C)NC(=O)N(CC(O)COc2ccccc2C(=O)Nc2ccccc2)C1=O (configuration not stated) returned CHRM5 agonist 1, CHRM5 PAM -14, M4 PAM -2, CHRM5 antagonist 12, CHRM4 agonist 11 and M4 antag 2.
COc1cccc(C(c2nnnn2C2CCCC2)N2CCN(C/C=C/c3ccccc3)CC2)c1OC (configuration not stated) was read as CHRM5 agonist -8, CHRM5 PAM -22, M4 PAM -15, CHRM5 antagonist 71*, CHRM4 agonist 3 and M4 antag 31*.
`Cc1cccc2c1N(CCCOc1ccccc1)C(=O)C2=O` gave CHRM5 agonist 27*, CHRM5 PAM -1, M4 PAM 2, CHRM5 antagonist 2, CHRM4 agonist 6 and M4 antag 2.
For Cc1nc([N+](=O)[O-])cn1Cc1cccc2ccccc12 the results were CHRM5 agonist 3, CHRM5 PAM 6, M4 PAM 5, CHRM5 antagonist 0, CHRM4 agonist 3 and M4 antag 0.
Screening O=C1NC(=S)S/C1=C\c1cc(Cl)cc(Cl)c1O returned CHRM5 agonist 193*, CHRM5 PAM -41, M4 PAM -13, CHRM5 antagonist 30*, CHRM4 agonist 52* and M4 antag 12.
Screening CN1CCc2cc3c(c4c2[C@H]1[C@H](O)c1ccccc1-4)OCO3 returned CHRM5 agonist -12, CHRM5 PAM 2, M4 PAM 1, CHRM5 antagonist -2, CHRM4 agonist -1 and M4 antag 5.
For O=C(COC(=O)c1ccc(Br)o1)Nc1ccc2c(c1)OCCO2 the results were CHRM5 agonist 2, CHRM5 PAM -1, M4 PAM 26*, CHRM5 antagonist -3, CHRM4 agonist 1 and M4 antag -10.
`COC(=O)c1ccc(CNC(=O)c2ccc3c(c2)S(=O)(=O)N=C2CCCCCN23)cc1` gave CHRM5 agonist -1, CHRM5 PAM -5, M4 PAM 5, CHRM5 antagonist 7, CHRM4 agonist 1 and M4 antag 1.
COc1ccc(CCNc2c(C)c(C)nc3ncnn23)cc1 was read as CHRM5 agonist 11, CHRM5 PAM -23, M4 PAM -1, CHRM5 antagonist 29*, CHRM4 agonist 13 and M4 antag 6.
`Cc1cccc(OCCN2C(=O)C(=O)c3cc(C)ccc32)c1` gave CHRM5 agonist 17, CHRM5 PAM 0, M4 PAM -5, CHRM5 antagonist 7, CHRM4 agonist 0 and M4 antag 6.
`CCCOc1ccc(/C=C/C(=O)O)cc1OC` gave CHRM5 agonist 1, CHRM5 PAM 0, M4 PAM 19*, CHRM5 antagonist 7, CHRM4 agonist 1 and M4 antag -15.
Cc1ccc(NC(=O)Nc2cccc([N+](=O)[O-])c2)cc1F was read as CHRM5 agonist 7, CHRM5 PAM -16, M4 PAM -17, CHRM5 antagonist 28*, CHRM4 agonist 12 and M4 antag 14.
`O=C(Nc1cccc(Cl)c1)Nc1cc(S(=O)(=O)N2CCCCC2)ccc1Cl` gave CHRM5 agonist 4, CHRM5 PAM -18, M4 PAM -15, CHRM5 antagonist 29*, CHRM4 agonist 10 and M4 antag 16.
`Fc1ccc(NC(=S)NC2CC3CCCC(C2)N3Cc2cccs2)cc1` (configuration not stated) gave CHRM5 agonist -6, CHRM5 PAM -14, M4 PAM -6, CHRM5 antagonist 32*, CHRM4 agonist 3 and M4 antag 8.
Screening CCC(C)[C@H]1CN=C(N)N1CCc1cc(C(F)(F)F)cc(C(F)(F)F)c1 (some centres not stated) returned CHRM5 agonist -11, CHRM5 PAM -42, M4 PAM -8, CHRM5 antagonist 29*, CHRM4 agonist 0 and M4 antag 10.
CCC(C)c1ccc(OCC(=O)Nc2ccc3c(c2)C(=O)NC3=O)cc1 (configuration not stated) was read as CHRM5 agonist -1, CHRM5 PAM -6, M4 PAM -3, CHRM5 antagonist 12, CHRM4 agonist 7 and M4 antag 8.
Screening CCCC1N2CC3([N+](=O)[O-])CN1CC([N+](=O)[O-])(C2)C3(C)C (configuration not stated) returned CHRM5 agonist 1, CHRM5 PAM 0, M4 PAM 20*, CHRM5 antagonist 6, CHRM4 agonist 1 and M4 antag -1.
Screening CCOC(=O)C1CCCN(C(=S)Nc2ccc(Nc3ccccc3)cc2)C1 (configuration not stated) returned CHRM5 agonist 32*, CHRM5 PAM -8, M4 PAM -11, CHRM5 antagonist 1, CHRM4 agonist 5 and M4 antag 16.
Screening Cc1ccccc1S(=O)(=O)NC1OC(=O)C(Cl)=C1Cl (configuration not stated) returned CHRM5 agonist 2, CHRM5 PAM 2, M4 PAM 1, CHRM5 antagonist -7, CHRM4 agonist 0 and M4 antag -6.
For CC(C)CC(=NNC(=O)c1ccncc1)c1cc(Cl)ccc1O the results were CHRM5 agonist 38*, CHRM5 PAM -16, M4 PAM -3, CHRM5 antagonist 13, CHRM4 agonist 40* and M4 antag -4.
Screening CN(CCc1ccccc1)C(=O)c1ccc(NC(=O)Cc2ccc(NC(=O)C3CCN(C(=O)c4ccccc4)CC3)cc2)cc1 returned CHRM5 agonist 0, CHRM5 PAM 0, M4 PAM -1, CHRM5 antagonist 6, CHRM4 agonist 0 and M4 antag 3.
For O=S(=O)(/C(=C\c1ccc(C(F)(F)F)cc1)c1nc2ccccc2[nH]1)c1ccccc1 the results were CHRM5 agonist 5, CHRM5 PAM 8, M4 PAM -7, CHRM5 antagonist 13, CHRM4 agonist 3 and M4 antag 44*.
